According to ChEMBL document CHEMBL1156684, “Non-nucleoside HIV-1 reverse transcriptase inhibitors. Part 11: structural modulations of diaryltriazines with potent anti-HIV activity” (Eur J Med Chem, 2008):
pIC50: −log10 of the molar value.

What was measured:
[1] = system: Human immunodeficiency virus 2; assay: Antiviral activity against HIV2 ROD in human MT4 cells assessed as inhibition of viral replication by MTT assay; format: functional, organism-based; settings: Human immunodeficiency virus 2, ROD
Outline: (§1)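 MT-4 cells at 1 × 10⁵ cells/ml infected with HIV at multiplicity of infection 0.02 (virus stocks titrated in MT-4 cells as CCID₅₀), then plated immediately with serial compound dilutions (DMSO stocks at 50 mM or higher). Viable cells counted by MTT after 4 days at 37 °C. IC₅₀ is the concentration protecting 50% of cells from viral cytopathogenicity.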

[2] = system: Human immunodeficiency virus 1; assay: Antiviral activity against HIV 3B in human MT4 cells assessed as inhibition of viral replication by MTT assay; format: functional, organism-based; settings: Human immunodeficiency virus 1, 3B; outline: as §1
[3] = Selectivity index, ratio of CC50 for human MT4 cells to IC50 for HIV1 3B; format: functional
Outline: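 Ratio CC₅₀/IC₅₀. CC₅₀ is from MTT viability of MT-4 cells and IC₅₀ from MTT protection of HIV-infected MT-4 cells (MOI 0.02), both after 4 days at 37 °C.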

[4] = Cytotoxicity against human MT4 cells after 4 days by MTT assay; format: cell-based
Outline: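 Uninfected MT-4 cells exposed to graded compound concentrations (DMSO stocks at 50 mM or higher) for 4 days at 37 °C. Viability read by MTT. CC₅₀ is the concentration reducing MT-4 cell viability by 50%.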

SMILES | pIC50 [1] | pIC50 [2] | Ratio CC50/IC50 [3] | CC50 at 96 h [4]
CNc1nc(Nc2ccc(C#N)cc2)nc(Oc2ccc3cc(Br)ccc3c2)n1 | < 3.71 | 6.55 | 685 | 194 µM
N#Cc1ccc(Nc2nc(N)nc(Oc3ccc4ccccc4c3Br)n2)cc1 | 4.69 | 8.03 | 14094 | 133 µM
Cc1ccnc2c1NC(=O)c1cccnc1N2C1CC1 [NEVIRAPINE] | – | – | >800 | > 200 µM
CCNc1nc(Nc2ccc(C#N)cc2)nc(Oc2ccc3cc(Br)ccc3c2Br)n1 | < 4.13 | 6.81 | 477 | 74.4 µM
CC(C)Nc1nc(Nc2ccc(C#N)cc2)nc(Oc2ccc3cc(Br)ccc3c2Br)n1 | 5.01 | 6.16 | >302 | ≥ 209 µM
CC(C)Nc1nc(Nc2ccc(C#N)cc2)nc(Oc2ccc3ccccc3c2Br)n1 | < 4.38 | 5.97 | 39 | 41.5 µM
CCCNc1nc(Nc2ccc(C#N)cc2)nc(Oc2ccc3cc(Br)ccc3c2Br)n1 | 5.18 | 6.59 | 524 | 134 µM
CNc1nc(Nc2ccc(C#N)cc2)nc(Oc2cccc3ccccc23)n1 | < 4.52 | 6.73 | 163 | 30.3 µM
CCCNc1nc(Nc2ccc(C#N)cc2)nc(Oc2ccc3ccccc3c2Cl)n1 | ≤ 4.36 | 6.73 | >1547 | > 290 µM
CNc1nc(Nc2ccc(C#N)cc2)nc(Oc2ccc3ccccc3c2Br)n1 | ≤ 4.55 | 8.03 | 15400 | 143 µM
CCCNc1nc(Nc2ccc(C#N)cc2)nc(Oc2ccc3ccccc3c2Br)n1 | ≤ 4.23 | 6.69 | >1294 | > 263 µM
N#Cc1ccc(Nc2nc(N)nc(Oc3ccc4cc(Br)ccc4c3Br)n2)cc1 | 4.98 | 7.71 | 12475 | 244 µM
CNc1nc(Nc2ccc(C#N)cc2)nc(Oc2ccc3ccccc3c2)n1 | < 3.60 | 6.59 | 968 | 250 µM
N#Cc1ccc(Nc2nc(N)nc(Oc3cccc4ccccc34)n2)cc1 | < 4.41 | 6.97 | 364 | 39.1 µM
CCNc1nc(Nc2ccc(C#N)cc2)nc(Oc2ccc(Cl)c3ccccc23)n1 | < 3.68 | 6.13 | 285 | 208 µM
N#Cc1ccc(Nc2nc(N)nc(Oc3ccc4cc(Br)ccc4c3)n2)cc1 | 4.71 | 7.09 | 3019 | 243 µM
CCNc1nc(Nc2ccc(C#N)cc2)nc(Oc2ccc3ccccc3c2Cl)n1 | 4.80 | 6.94 | 1642 | 188 µM
CCCNc1nc(Nc2ccc(C#N)cc2)nc(Oc2ccc(Cl)c3ccccc23)n1 | 4.34 | 5.79 | 111 | 182 µM
N#Cc1ccc(Nc2nc(N)nc(Oc3ccc(Cl)c4ccccc34)n2)cc1 | ≤ 4.90 | 7.21 | 3775 | 237 µM
N#Cc1ccc(Nc2nc(N)nc(Oc3ccc4ccccc4c3)n2)cc1 | ≤ 4.94 | 7.05 | 471 | 42.2 µM
CNc1nc(Nc2ccc(C#N)cc2)nc(Oc2ccc3ccccc3c2Cl)n1 | < 3.77 | 7.93 | 14412 | 171 µM
N#Cc1ccc(Nc2nc(N=[N+]=[N-])nc(Oc3ccc4ccccc4c3Cl)n2)cc1 | 5.21 | 7.22 | 4270 | 256 µM
CNc1nc(Nc2ccc(C#N)cc2)nc(Oc2ccc3cc(Br)ccc3c2Br)n1 | < 4.04 | 7.74 | 5018 | 92.8 µM
CCCNc1nc(Nc2ccc(C#N)cc2)nc(Oc2cccc3ccccc23)n1 | < 4.14 | 5.57 | 11 | 29.5 µM
O=c1[nH]cnc2c1ncn2[C@H]1CC[C@@H](CO)O1 [DIDANOSINE] | – | – | >=98 | ≥ 529 µM
CNc1nc(Nc2ccc(C#N)cc2)nc(Oc2ccc(Cl)c3ccccc23)n1 | < 3.71 | 7.03 | 2111 | 197 µM
N#Cc1ccc(Nc2nc(N)nc(Oc3ccc4ccccc4c3Cl)n2)cc1 | ≤ 5.28 | 7.54 | 2872 | –
